Data on 17 compounds can be found in ChEMBL document CHEMBL3352329, “Antifungal activity of resveratrol derivatives against Candida species” (2014).

Converted amounts (≈) assume the structure as drawn. The source made the active and inactive calls. The rule behind the calls is not given here.

Assay [1] deals with Candida albicans. Briefly: Antifungal activity against Candida albicans SC5314 ATCC MYA-2876 assessed as growth inhibition at 300 ug/ml after 48 hrs by broth microdilution method. It counts as functional, organism-based. An outline of the steps:
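Broth microdilution in RPMI AutoMod medium against SC5314, tested up to 300 μg/mL, the highest concentration used. Inoculum from a 0.5 McFarland suspension (10^6 cfu/mL). Incubated 48 h at 32 °C, growth read as OD at 630 nm. Activity judged as 95% growth inhibition versus control. Two independent experiments, each in triplicate.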

Assay [2] has as its system Candida albicans. Briefly: Antifungal activity against Candida albicans SC5314 ATCC MYA-2876 assessed as growth inhibition after 48 hrs by broth microdilution method. Format: functional. As to conditions: SC5314 ATCC MYA-2876, 48 h. In outline:
(§1)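 CLSI broth microdilution with serial 2-fold dilutions in RPMI AutoMod medium. Inoculum from a 0.5 McFarland suspension (10^6 cfu/mL). Plates incubated 48 h at 32 °C, then OD read at 630 nm. MIC95 is the lowest concentration giving 95% growth inhibition versus untreated control. Mean of two independent experiments, each run in triplicate.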

The subject of the next assay is Candida dubliniensis. As to the kind of experiment: Antifungal activity against Candida dubliniensis ATCC MYA-646 assessed as growth inhibition after 48 hrs by broth microdilution method. Format: functional. As to conditions: ATCC MYA-646, 48 h. An outline of the steps: as §1
The next assay has as its system Debaryomyces hansenii. As to the kind of experiment: Antifungal activity against Candida famata VKMY-9 assessed as growth inhibition after 48 hrs by broth microdilution method. Format: functional. The note with it: VKMY-9, 48 h. An outline of the steps:
as §1

For the next assay, the system named is Nakaseomyces glabratus. Briefly: Antifungal activity against Candida glabrata ATCC 90030 assessed as growth inhibition after 48 hrs by broth microdilution method. The note with it: ATCC 90030, 48 h. It counts as functional. In outline: as §1
Assay [3] relates to Meyerozyma guilliermondii. As to the kind of experiment: Antifungal activity against Candida guilliermondii ATCC 6260 assessed as growth inhibition after 48 hrs by broth microdilution method. Format: functional. As to conditions: ATCC 6260, 48 h. In outline:
as §1

A further assay has as its system [Candida] inconspicua. Briefly: Antifungal activity against Candida inconspicua clinical isolate assessed as growth inhibition after 48 hrs by broth microdilution method. Format: functional. As to conditions: Pichia inconspicua. An outline of the steps: as §1
Another assay concerns Kluyveromyces marxianus. As to the kind of experiment: Antifungal activity against Candida kefyr clinical isolate assessed as growth inhibition after 48 hrs by broth microdilution method. It counts as functional. An outline of the steps: as §1
Another assay has as its system Pichia kudriavzevii. As to the kind of experiment: Antifungal activity against Candida krusei ATCC 6258 assessed as growth inhibition after 48 hrs by broth microdilution method. It counts as functional. The note with it: ATCC 6258, 48 h. An outline of the steps: as §1
A further assay has as its system Clavispora lusitaniae. Briefly: Antifungal activity against Candida lusitaniae CBS 6936 assessed as growth inhibition after 48 hrs by broth microdilution method. Format: functional. The note with it: CBS 6936, 48 h. An outline of the steps: as §1
The subject of a further assay is Pichia norvegensis. As to the kind of experiment: Antifungal activity against Candida norvegensis clinical isolate assessed as growth inhibition after 48 hrs by broth microdilution method. Format: functional. In outline:
as §1

The subject of another assay is Candida parapsilosis. As to the kind of experiment: Antifungal activity against Candida parapsilosis ATCC 22019 assessed as growth inhibition after 48 hrs by broth microdilution method. Format: functional. The note with it: Lodderomyces parapsilosis, ATCC 22019, 48 h. In outline: as §1
In assay [4] the test system is Candida tropicalis. Briefly: Antifungal activity against Candida tropicalis ATCC MYA-3404/T1 assessed as growth inhibition after 48 hrs by broth microdilution method. Format: functional. The note with it: ATCC MYA-3404/T1, 48 h. An outline of the steps:
as §1

Assay [5] has as its system Candida albicans. Briefly: Antifungal activity against Candida albicans SC5314 ATCC MYA-2876 assessed as inhibition of hyphal formation at 14 ug/ml after 48 hrs by microscopy. Format: functional, organism-based. In outline:
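Yeast-to-hyphae transition of SC5314 examined after 48 h at 32 °C in RPMI medium. Cells exposed to 7, 14 or 28 μg/mL alongside untreated control cells. Hyphal formation assessed by comparing cell morphology between treated and control cultures.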

Assay [6] has as its system Candida tropicalis. As to the kind of experiment: Antifungal activity against Candida tropicalis ATCC MYA-3404/T1 assessed as growth inhibition at 300 ug/ml after 48 hrs by broth microdilution method. It counts as functional, organism-based. An outline of the steps:
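Broth microdilution per CLSI, serial 2-fold dilutions in RPMI AutoMod medium; inoculum 0.5 McFarland (10^6 cfu/mL). Incubation 48 h at 32 °C, OD 630 nm read; activity judged against untreated control, MIC95 being lowest concentration giving 95% growth inhibition; 300 μg/mL highest concentration tested. Two independent experiments, each in triplicate; mean values.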

As for `CC(=O)Oc1ccc(/C=C/c2cc(O)cc(OC(C)=O)c2)cc1`, in the assay on Candida albicans [1], the “growth inhibition (GI)” value was “inactive”.
As for `COc1ccc(/C=C/c2cc(OC)cc3c2[C@H](c2cc(OC)cc(OC)c2)[C@@H](c2ccc(OC)cc2)O3)cc1` (relative stereo), the “growth inhibition (GI)” value with Candida albicans [1] is “inactive”.
The same measure, in the same setting: next, `Oc1ccc([C@H]2c3c(O)cc(O)cc3[C@H]3c4c(cc(O)cc4[C@@H]2O)O[C@@H]3c2ccc(O)cc2)cc1`: “inactive”.
On the same count and under the same terms, next, `OC[C@H]1O[C@@H](Oc2cc(O)cc(/C=C/c3ccc(O)cc3)c2)[C@H](O)[C@@H](O)[C@@H]1O`: “inactive”; `CC(=O)Oc1cc(/C=C/c2ccc(O)cc2)cc(OC(C)=O)c1`: “inactive”.
For the compound `COc1cc(/C=C/c2ccc(O)cc2)cc(OC)c1` [PTEROSTILBENE], the MIC95 in the assay with Candida albicans [2] is 28 µg/mL (≈ 109 µM); in the assay on Candida dubliniensis it was 14 µg/mL (≈ 54.6 µM); with Debaryomyces hansenii it was 7 µg/mL (≈ 27.3 µM); in the assay on Nakaseomyces glabratus, 28 µg/mL (≈ 109 µM); in assay [3] it was 7 µg/mL (≈ 27.3 µM); in assay [Candida] inconspicua, 28 µg/mL (≈ 109 µM). The MIC95 was 14 µg/mL (≈ 54.6 µM) in the assay on Kluyveromyces marxianus; 28 µg/mL (≈ 109 µM) with Pichia kudriavzevii; 28 µg/mL (≈ 109 µM) in the assay on Clavispora lusitaniae; 28 µg/mL (≈ 109 µM) with Pichia norvegensis; 14 µg/mL (≈ 54.6 µM) in the assay on Candida parapsilosis; 28 µg/mL (≈ 109 µM) with Candida tropicalis [4]. Further, the inhibition result in the assay on Candida albicans [5] is “Active”.
`CC(=O)Oc1cc(O)cc(/C=C/c2ccc(O)cc2)c1`: the “growth inhibition (GI)” value in the assay on Candida albicans [1] was “inactive”.
On to `Oc1ccc(/C=C/c2cc(O)cc(O)c2)cc1`, for which the “growth inhibition (GI)” value in the assay with Candida albicans [1] was “inactive”.
As for `Nc1nc(=O)[nH]cc1F` [FLUCYTOSINE], the MIC95 is 2 µg/mL (≈ 15.5 µM) in the assay with Candida albicans [2]; 2 µg/mL (≈ 15.5 µM) with Candida dubliniensis; 2 µg/mL (≈ 15.5 µM) in the assay on Debaryomyces hansenii; 4 µg/mL (≈ 31 µM) with Nakaseomyces glabratus; 2 µg/mL (≈ 15.5 µM) in assay [3]; 4 µg/mL (≈ 31 µM) in assay [Candida] inconspicua. Besides, the MIC95 with Kluyveromyces marxianus came out at 4 µg/mL (≈ 31 µM); with Pichia kudriavzevii, 4 µg/mL (≈ 31 µM); with Clavispora lusitaniae it was 2 µg/mL (≈ 15.5 µM); in the assay on Pichia norvegensis it was 4 µg/mL (≈ 31 µM); in the assay on Candida parapsilosis, 4 µg/mL (≈ 31 µM); with Candida tropicalis [4], 4 µg/mL (≈ 31 µM).
On to `COc1ccc(/C=C/c2cc(O)cc(O)c2)cc1` [RESVERATROL 4'-METHYL ETHER], for which the MIC95 with Candida albicans [2] was determined as 150 µg/mL (≈ 619 µM); with Candida dubliniensis, 150 µg/mL (≈ 619 µM); in the assay on Debaryomyces hansenii, 18 µg/mL (≈ 74.3 µM); with Nakaseomyces glabratus, 150 µg/mL (≈ 619 µM); in assay [3], 150 µg/mL (≈ 619 µM); in assay [Candida] inconspicua, 300 µg/mL (≈ 1240 µM). Also, the MIC95 with Kluyveromyces marxianus amounted to 150 µg/mL (≈ 619 µM); in the assay on Pichia kudriavzevii it was 150 µg/mL (≈ 619 µM); in the assay on Clavispora lusitaniae, 300 µg/mL (≈ 1240 µM); with Pichia norvegensis it was 75 µg/mL (≈ 310 µM); with Candida parapsilosis, 300 µg/mL (≈ 1240 µM); in the assay on Candida tropicalis [4], 300 µg/mL (≈ 1240 µM).
Consider `Oc1ccc(/C=C/c2cc(O)cc3c2[C@H](c2cc(O)cc(O)c2)[C@@H](c2ccc(O)cc2)O3)cc1` (relative stereo), for which the “growth inhibition (GI)” value in the assay on Candida albicans [1] was “inactive”.
On to `Oc1ccc([C@H]2Oc3ccc(/C=C/c4cc(O)cc5c4[C@@H](c4cc(O)cc(O)c4)[C@H](c4ccc(O)cc4)O5)cc3[C@@H]2c2cc(O)cc3c2[C@H](c2cc(O)cc(O)c2)[C@@H](c2ccc(O)cc2)O3)cc1` (mixture of isomers), for which the MIC95 in the assay with Candida albicans [2] turned out to be 300 µg/mL; in the assay with Candida dubliniensis it was 150 µg/mL; in the assay on Debaryomyces hansenii it was 18 µg/mL; with Nakaseomyces glabratus it was 300 µg/mL; in [3], 150 µg/mL; in [Candida] inconspicua, 300 µg/mL. For the same compound, the MIC95 worked out at 150 µg/mL in the assay with Kluyveromyces marxianus; 300 µg/mL with Pichia kudriavzevii; 300 µg/mL with Clavispora lusitaniae; 300 µg/mL in the assay on Pichia norvegensis; 300 µg/mL in the assay on Candida parapsilosis. In addition, the “growth inhibition (GI)” value in the assay with Candida tropicalis [6] was “inactive”.
Consider `COc1cc(O)cc(/C=C/c2ccc(O)cc2)c1`, for which the MIC95 with Candida albicans [2] worked out at 300 µg/mL (≈ 1240 µM); in the assay on Candida dubliniensis it was 150 µg/mL (≈ 619 µM); in the assay on Debaryomyces hansenii it was 18 µg/mL (≈ 74.3 µM); in the assay with Nakaseomyces glabratus, 300 µg/mL (≈ 1240 µM); in assay [3], 150 µg/mL (≈ 619 µM); in [Candida] inconspicua, 300 µg/mL (≈ 1240 µM). Further, the MIC95 worked out at 150 µg/mL (≈ 619 µM) in the assay on Kluyveromyces marxianus; 300 µg/mL (≈ 1240 µM) in the assay with Pichia kudriavzevii; 300 µg/mL (≈ 1240 µM) in the assay on Clavispora lusitaniae; 300 µg/mL (≈ 1240 µM) in the assay on Pichia norvegensis; 300 µg/mL (≈ 1240 µM) in the assay with Candida parapsilosis. The “growth inhibition (GI)” value with Candida tropicalis [6] was “inactive”.
As to `CC(=O)Oc1ccc(/C=C/c2cc(OC(C)=O)cc(OC(C)=O)c2)cc1`, the “growth inhibition (GI)” value in the assay on Candida albicans [1] is “inactive”.
Still for that read-out and setting: in the case of `CC(=O)Oc1ccc(/C=C/c2cc(OC(C)=O)cc3c2[C@H](c2cc(OC(C)=O)cc(OC(C)=O)c2)[C@@H](c2ccc(OC(C)=O)cc2)O3)cc1` it was “inactive”.
On to `COc1ccc(/C=C/c2cc(OC)cc(OC)c2)cc1`, for which the “growth inhibition (GI)” value in the assay with Candida albicans [1] was “inactive”.
In the case of `COc1ccc(/C=C/c2cc(O)cc(OC)c2)cc1`, the MIC95 was 37 µg/mL (≈ 144 µM) in the assay on Candida albicans [2]; 18 µg/mL (≈ 70.2 µM) with Candida dubliniensis; 9 µg/mL (≈ 35.1 µM) in the assay on Debaryomyces hansenii; 37 µg/mL (≈ 144 µM) in the assay with Nakaseomyces glabratus; 18 µg/mL (≈ 70.2 µM) in [3]; 37 µg/mL (≈ 144 µM) in assay [Candida] inconspicua. Moreover, the MIC95 in the assay on Kluyveromyces marxianus came out at 18 µg/mL (≈ 70.2 µM); in the assay on Pichia kudriavzevii, 37 µg/mL (≈ 144 µM); in the assay with Clavispora lusitaniae, 37 µg/mL (≈ 144 µM); in the assay with Pichia norvegensis, 37 µg/mL (≈ 144 µM); in the assay with Candida parapsilosis, 18 µg/mL (≈ 70.2 µM); with Candida tropicalis [4], 27 µg/mL (≈ 105 µM).
